Laboratory results as given in ChEMBL document CHEMBL5357066, “Development of Novel Membrane Disrupting Lipoguanidine Compounds Sensitizing Gram-Negative Bacteria to Antibiotics” (ACS Med Chem Lett, 2024).
≈ marks a conversion by molar mass, not a printed value.

Key:
Klebsiella pneumoniae [1] = assay: Synergistic antibacterial activity against […] Klebsiella pneumoniae M6 assessed as rifampicin MIC at <=0.25 times MIC incubated for overnight by microbroth dilution checkerboard assay; assay type: functional
How it was run: (§1)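 Checkerboard run under the MIC conditions (TSB, overnight, 37 °C). Antibiotic and lipoguanidine 2-fold series were combined on one plate before bacteria were added. Growth/no-growth was scored as for the MIC (<0.1 OD600). Single-agent MICs were measured on the same plates. Three independent repeats were done.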

Klebsiella pneumoniae [2] = assay: Antibacterial activity against Klebsiella pneumoniae M6 assessed as bacterial growth inhibition incubated for overnight by microbroth dilution method
Acinetobacter baumannii [3] = assay: Synergistic antibacterial activity against Acinetobacter baumannii ATCC 17978 assessed as fold change in rifampicin MIC at <=0.25 times MIC incubated for overnight by microbroth dilution checkerboard assay relative to rifampicin alone; assay type: functional
How it was run: (§2)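 Checkerboard microdilution under MIC conditions (TSB, overnight, 37 °C). Two-fold series of each agent were combined on one plate before bacteria were added, and single-agent MICs were measured on the same plate. FIC = sum of combination MIC/alone MIC for each agent, taken from the most synergistic well. Three independent repeats, mean ± SD. ≤0.5 was taken as strong synergy and 0.5–<1 as weak.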

Escherichia coli [4] = assay: Synergistic antibacterial activity against Escherichia coli NCTC 12923 assessed as rifampicin MIC at <=0.25 times MIC incubated for overnight by microbroth dilution checkerboard assay; assay type: functional; how it was run: as §2
Acinetobacter baumannii [5] = assay: Synergistic antibacterial activity against Acinetobacter baumannii AYE assessed as rifampicin MIC at <=0.25 times MIC incubated for overnight by microbroth dilution checkerboard assay; assay type: functional; how it was run: as §2
Enterococcus faecalis [6] = assay: Antibacterial activity against vancomycin resistant Enterococcus faecalis NCTC 12201 assessed as bacterial growth inhibition incubated for overnight by microbroth dilution method; assay type: functional
How it was run: (§3)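 Microbroth dilution in Tryptic Soy Broth. DMSO stocks were diluted in TSB as 2-fold series. Overnight TSB cultures were back-diluted to OD 0.01 and mixed 1:1 with compound. Incubation was overnight at 37 °C. MIC is the lowest concentration with no visible growth (<0.1 OD600). DMSO at equivalent concentrations was checked.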

Acinetobacter baumannii [7] = assay: Antibacterial activity against Acinetobacter baumannii ATCC 17978 assessed as bacterial growth inhibition incubated for overnight by microbroth dilution method; assay type: functional
How it was run: (§4)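 Broth microdilution in Tryptic Soy Broth. DMSO stocks were diluted in TSB as 2-fold series. Overnight TSB cultures were back-diluted to OD 0.01 and mixed 1:1 with compound. Incubation was overnight at 37 °C. MIC was the lowest concentration without visible growth (<0.1 OD600). DMSO vehicle was checked at equivalent concentrations.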

Pseudomonas aeruginosa [8] = assay: Antibacterial activity against Pseudomonas aeruginosa NCTC 13437 assessed as bacterial growth inhibition incubated for overnight by microbroth dilution method; assay type: functional; how it was run: as §4
Staphylococcus aureus [9] = assay: Antibacterial activity against methicillin sensitive Staphylococcus aureus 1199B assessed as bacterial growth inhibition incubated for overnight by microbroth dilution method; assay type: functional; how it was run: as §3
Acinetobacter baumannii [10] = assay: Synergistic antibacterial activity against Acinetobacter baumannii ATCC 17978 assessed as rifampicin MIC at <=0.25 times MIC incubated for overnight by microbroth dilution checkerboard assay; assay type: functional; how it was run: as §2
Escherichia coli [11] = assay: Synergistic antibacterial activity against Escherichia coli NCTC 12923 assessed as fold change in rifampicin MIC at <=0.25 times MIC incubated for overnight by microbroth dilution checkerboard assay relative to rifampicin alone; assay type: functional; how it was run: as §2
Pseudomonas aeruginosa [12] = assay: Synergistic antibacterial activity against Pseudomonas aeruginosa PAO1 assessed as fold change in rifampicin MIC at <=0.25 times MIC incubated for overnight by microbroth dilution checkerboard assay relative to rifampicin alone; assay type: functional
How it was run: (§5)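 Checkerboard microdilution in Tryptic Soy Broth, run like the MIC assay. Overnight TSB cultures were back-diluted to OD 0.01 and added 1:1 to the combined two-fold series of both agents, then incubated overnight at 37 °C. Growth/no-growth was called at <0.1 OD600. MICs alone were read on the same plates. FIC index came from the most synergistic well; three independent repeats, mean ± SD.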

Staphylococcus aureus [13] = assay: Antibacterial activity against methicillin resistant Staphylococcus aureus USA 300 assessed as bacterial growth inhibition incubated for overnight by microbroth dilution method; assay type: functional; how it was run: as §3
Escherichia coli [14] = assay: Antibacterial activity against Escherichia coli NCTC 12923 assessed as bacterial growth inhibition incubated for overnight by microbroth dilution method; assay type: functional; how it was run: as §4
Pseudomonas aeruginosa [15] = assay: Synergistic antibacterial activity against Pseudomonas aeruginosa NCTC 13437 assessed as fold change in rifampicin MIC at <=0.25 times MIC incubated for overnight by microbroth dilution checkerboard assay relative to rifampicin alone; assay type: functional; how it was run: as §5
Klebsiella pneumoniae [16] = assay: Synergistic antibacterial activity against Klebsiella pneumoniae NCTC 13368 assessed as fold change in rifampicin MIC at <=0.25 times MIC incubated for overnight by microbroth dilution checkerboard assay relative to rifampicin alone; assay type: functional; how it was run: as §1
Enterococcus faecium = assay: Antibacterial activity against vancomycin resistant Enterococcus faecium NCTC 12204 assessed as bacterial growth inhibition incubated for overnight by microbroth dilution method; assay type: functional; how it was run: as §3
Acinetobacter baumannii [17] = assay: Synergistic antibacterial activity against Acinetobacter baumannii AYE assessed as fold change in rifampicin MIC at <=0.25 times MIC incubated for overnight by microbroth dilution checkerboard assay relative to rifampicin alone; assay type: functional; how it was run: as §2
Pseudomonas aeruginosa [18] = assay: Synergistic antibacterial activity against Pseudomonas aeruginosa NCTC 13437 assessed as rifampicin MIC at <=0.25 times MIC incubated for overnight by microbroth dilution checkerboard assay; assay type: functional; how it was run: as §5
Staphylococcus aureus [19] = assay: Antibacterial activity against methicillin sensitive Staphylococcus aureus ATCC 9144 assessed as bacterial growth inhibition incubated for overnight by microbroth dilution method; assay type: functional; how it was run: as §3
Enterococcus faecalis [20] = assay: Antibacterial activity against vancomycin sensitive Enterococcus faecalis NCTC 775 assessed as bacterial growth inhibition incubated for overnight by microbroth dilution method
Pseudomonas aeruginosa [21] = assay: Antibacterial activity against Pseudomonas aeruginosa PAO1 assessed as bacterial growth inhibition incubated for overnight by microbroth dilution method; assay type: functional; how it was run: as §4
Staphylococcus aureus [22] = assay: Antibacterial activity against methicillin resistant Staphylococcus aureus NCTC 13616 assessed as bacterial growth inhibition incubated for overnight by microbroth dilution method; assay type: functional; how it was run: as §3
Pseudomonas aeruginosa [23] = assay: Synergistic antibacterial activity against Pseudomonas aeruginosa PAO1 assessed as rifampicin MIC at <=0.25 times MIC incubated for overnight by microbroth dilution checkerboard assay; assay type: functional; how it was run: as §5
Klebsiella pneumoniae [24] = assay: Antibacterial activity against ESBL Klebsiella pneumoniae NCTC 13368 assessed as bacterial growth inhibition incubated for overnight by microbroth dilution method
Acinetobacter baumannii [25] = assay: Antibacterial activity against Acinetobacter baumannii AYE assessed as bacterial growth inhibition incubated for overnight by microbroth dilution method; assay type: functional; how it was run: as §4
Klebsiella pneumoniae [26] = assay: Synergistic antibacterial activity against Klebsiella pneumoniae NCTC 13368 assessed as rifampicin MIC at <=0.25 times MIC incubated for overnight by microbroth dilution checkerboard assay; assay type: functional; how it was run: as §2

Row | Structure (SMILES) | MIC (Klebsiella pneumoniae [1]) [µg/mL] | MIC (Klebsiella pneumoniae [2]) [µg/mL] | fold change (FC) (Acinetobacter baumannii [3]) | MIC (Escherichia coli [4]) [µg/mL] | MIC (Acinetobacter baumannii [5]) [µg/mL] | MIC (Enterococcus faecalis [6]) [µg/mL] | MIC (Acinetobacter baumannii [7]) [µg/mL] | MIC (Pseudomonas aeruginosa [8]) [µg/mL] | MIC (Staphylococcus aureus [9]) [µg/mL] | MIC (Acinetobacter baumannii [10]) [µg/mL] | fold change (FC) (Escherichia coli [11]) | MIC (Staphylococcus aureus [13]) [µg/mL] | MIC (Escherichia coli [14]) [µg/mL] | MIC (Enterococcus faecium) [µg/mL] | MIC (Staphylococcus aureus [19]) [µg/mL] | MIC (Enterococcus faecalis [20]) [µg/mL] | MIC (Pseudomonas aeruginosa [21]) [µg/mL] | MIC (Staphylococcus aureus [22]) [µg/mL] | MIC (Klebsiella pneumoniae [24]) [µg/mL] | MIC (Acinetobacter baumannii [25]) [µg/mL] | also measured
1 | NCCCCCCCCN=C(N)N | 16 | > 128 | >=4 | 16 | 4 | > 128 | > 128 | > 128 | > 128 | 1 | 0 | 128 (≈ 687 µM) | 128 (≈ 687 µM) | > 128 | 128 (≈ 687 µM) | > 128 | > 128 | > 128 | > 128 | > 128 | fold change (FC) (Pseudomonas aeruginosa [12]): 0; fold change (FC) (Pseudomonas aeruginosa [15]): 0; fold change (FC) (Klebsiella pneumoniae [16]): 0; fold change (FC) (Acinetobacter baumannii [17]): >=4; MIC (Pseudomonas aeruginosa [18]): 32 µg/mL; MIC (Pseudomonas aeruginosa [23]): 32 µg/mL; MIC (Klebsiella pneumoniae [26]): 32 µg/mL
2 | CCCCCCCC/C=C\CCCCCCCCNC(=N)NCCCCCCCCNC(=N)N |  | 64 (≈ 134 µM) |  |  |  | 4 (≈ 8.35 µM) | 16 (≈ 33.4 µM) | > 128 | 4 (≈ 8.35 µM) |  |  | 2 (≈ 4.18 µM) | 32 (≈ 66.8 µM) | 4 (≈ 8.35 µM) | 4 (≈ 8.35 µM) | 4 (≈ 8.35 µM) | > 128 | 4 (≈ 8.35 µM) | 128 (≈ 267 µM) | 16 (≈ 33.4 µM) | 
3 | CCCCC/C=C\C/C=C\CCCCCCCCNC(=N)NCCCCNC(=N)N | ≤ 0.125 | 32 (≈ 76.1 µM) | >=4 | 4 | ≤ 0.125 | 8 (≈ 19 µM) | 32 (≈ 76.1 µM) | 64 (≈ 152 µM) | 4 (≈ 9.51 µM) | ≤ 0.125 | >=4 | 4 (≈ 9.51 µM) | 8 (≈ 19 µM) | 8 (≈ 19 µM) | 4 (≈ 9.51 µM) | 8 (≈ 19 µM) | 64 (≈ 152 µM) | 4 (≈ 9.51 µM) | > 64 | > 64 | fold change (FC) (Pseudomonas aeruginosa [12]): >=4; fold change (FC) (Pseudomonas aeruginosa [15]): >=4; fold change (FC) (Klebsiella pneumoniae [16]): >=4; fold change (FC) (Acinetobacter baumannii [17]): >=4; MIC (Pseudomonas aeruginosa [18]): 4 µg/mL; MIC (Pseudomonas aeruginosa [23]): 2 µg/mL; MIC (Klebsiella pneumoniae [26]): ≤ 0.125 µg/mL
